One block for each compound: values may come before it. Numbered stars: 1 amine (or outer) side, 2 acyl side, 3 side chain; on linkers, the order of the positions; unused ones are H or OH. Square brackets hold non-standard residues; d marks the D form. Peptide text beside a SMILES is read from it. * marks the point of attachment. NH(CH2CH2O)11C2H4NHBiotinyl = O=C(CCCC[C@@H]1SC[C@@H]2NC(=O)N[C@@H]21)NCCOCCOCCOCCOCCOCCOCCOCCOCCOCCOCCOCCN*; X2 = COc1ccc(CN(C)CCCC[C@H](N[*:1])C(=O)[*:2])cc1; X5 = CN(CCCC[C@H](N[*:1])C(=O)[*:2])Cc1ccc(F)cc1; X8 = O=C([C@H](CCCCN(C1CCC1)C1CCC1)N[*:1])[*:2]; X3 = CN(CCCC[C@H](N[*:1])C(=O)[*:2])Cc1ccccc1; X7 = CN(CCCC[C@H](N[*:1])C(=O)[*:2])C1CCCCC1; X1 = CCCN(CCCC[C@H](N[*:1])C(=O)[*:2])C(C)C; X6 = CN(CCCC[C@H](N[*:1])C(=O)[*:2])C1CCCC1; Lys(Et,iPr) = CCN(CCCC[C@H](N)C(=O)O)C(C)C; X4 = COC(C)N(C)CCCC[C@H](N[*:1])C(=O)[*:2]; Benzoyl(4-tBu) = CC(C)(C)c1ccc(C(=O)*)cc1; X9 = O=C([C@H](CCCCN1CCCCC1)N[*:1])[*:2]; Lys(Et2) = CCN(CC)CCCC[C@H](N)C(=O)O; Lys(Me2) = CN(C)CCCC[C@H](N)C(=O)O; NMeA = CN[C@@H](C)C(=O)O
Key:
CBX7 chromodomain [1] = molecular target: T1, CBX7 chromodomain (Homo sapiens, UniProt O95931); experiment: Fluorescence polarization; format: biochemical; details: 30 μM CBX7 chromodomain, 100 nM FAM-dsDNA
T1 sequence (O95931 1-62): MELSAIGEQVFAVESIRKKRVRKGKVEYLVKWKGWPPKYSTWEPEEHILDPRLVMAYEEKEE
Summary of the method: (§1)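 Buffer: 25 mM Tris-HCl pH 7.4, 100 mM NaCl, 0.05% Tween-20, 2 mM DTT; 100 nM FAM-dsDNA or FAM-ANRIL-RNA; 0.2% DMSO; 30 min at RT. Compound titration: eight-point three-fold series from 100 µM with 30 µM CBX7 chromodomain. Ratio mode: CBX7 and test compound co-diluted at fixed 3:1 from 300 µM/100 µM. Polarisation normalised to a no-protein control; α fitted by the Stockton-Ehlert allosteric model.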

CBX7 [2] = molecular target: T2, CBX7 (Mus musculus, UniProt Q8VDS3); experiment: Polycomb in-vivo Assay; format: cell-based; details: for activity in the Polycomb in-vivo Assay (reactivation of GFP expression): 48-hour treatment, flow cytometry
T2 sequence (Q8VDS3 2-69 limits assumed): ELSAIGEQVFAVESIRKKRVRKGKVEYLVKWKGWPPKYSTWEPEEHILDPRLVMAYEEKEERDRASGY

CBX7 chromodomain [3] = molecular target: T1, CBX7 chromodomain; experiment: Fluorescence polarization; format: biochemical; details: 30 μM CBX7 chromodomain, 100 nM FAM-ANRIL-RNA
Summary of the method: as §1

CBX7 chromodomain [4] = molecular target: T1, CBX7 chromodomain; experiment: Electrophoretic mobility shift assay; format: biochemical; details: EMSA, 150 mM CBX7 and 100 nM FAM-dsDNA probe, 1:3 ratio of compound to CBX7
Summary of the method: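 Buffer: 25 mM Tris-HCl pH 7.4, 100 mM NaCl, 0.05% Tween-20, 2 mM DTT. Compound runs used 150 µM CBX7 with 100 nM FAM-DNA probe and 50 µM test compound (0.3% DMSO); protein-only runs used a three-fold CBX7 series. Binding 20 min on ice. Native 10% Tris-glycine gel at 100 V, 4°C, 90 min in the dark. FAM fluorescence imaged, then Coomassie-stained.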

canonical PRC1 complex = experiment: Chemiprecipitation; format: binding, human; details: PC3 cell lysates, western blot
Summary of the method: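 PC3 cells in DMEM/F12 plus 10% FBS were grown to 80–90% confluency, trypsinised, PBS-washed twice, and lysed fresh or after flash freezing. Lysates were pulled down with biotinylated test compounds. Beads were boiled in Laemmli buffer at 95 °C for 3 min, with 1% input. Proteins were separated by SDS-PAGE and blotted to PVDF. Primary antibody overnight at 4°C; infrared secondaries (1:10,000).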

[5] = test system: 120 purified Kme reader domains; experiment: Chromatin-associated domain array; format: binding; details: biotinylated ligand, fluorescently tagged streptavidin visualization
CBX7 [6] = molecular target: T3, CBX7 (Mus musculus, UniProt Q8VDS3); format: cell-based; details: TetOFF reporter cell line; UNC4976 compared to UNC3866 treatment
T3 sequence (Q8VDS3 1-158): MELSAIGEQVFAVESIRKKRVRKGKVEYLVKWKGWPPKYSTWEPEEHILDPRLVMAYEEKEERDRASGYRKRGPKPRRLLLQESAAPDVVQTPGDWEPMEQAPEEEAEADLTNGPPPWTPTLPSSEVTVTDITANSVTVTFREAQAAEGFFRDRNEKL

mESCs = experiment: CellTiter-Glo viability assay in mESCs; format: cell-based, mouse; details: 48 hr
Summary of the method: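 Mouse ES cells, 5,000 per well, exposed in technical triplicate for 48 hr at 37°C to a ten-point three-fold dilution series prepared from 50 mM DMSO stocks (0.2% DMSO final). Media-only wells served as negative controls. After equilibrating at room temperature, CellTiter-Glo was added, with 2 min shaking and 10 min settling, then luminescence read.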

EC50 (CBX7 [2]): 105 ± 11.3 µM
Structure (SMILES): COC(=O)[C@H](CO)NC(=O)[C@H](CCCCN(C)C)NC(=O)[C@H](CC(C)C)NC(=O)[C@H](C)NC(=O)[C@H](Cc1ccccc1)NC(=O)c1ccc(C(C)(C)C)cc1 [UNC5352, methyl N^2-(4-(tert-butyl)benzoyl)-L-phenylalanyl-L-alanyl-L-leucyl-N^6,N^6-dimethyl-L-lysyl-L-serinate] ({Benzoyl(4-tBu)}-FAL[Lys(Me2)]S-OMe)

EC50 (CBX7 [2]): 13.7 ± 0.535 µM
Structure (SMILES): COC(=O)[C@H](CO)NC(=O)[C@H](CCCCN(C1CCC1)C1CCC1)NC(=O)[C@H](CC(C)C)NC(=O)[C@H](C)NC(=O)[C@H](Cc1ccccc1)NC(=O)c1ccc(C(C)(C)C)cc1 [UNC6370, methyl N^2-(4-(tert-butyl)benzoyl)-L-phenylalanyl-L-alanyl-L-leucyl-N^6,N^6-dicyclobutyl-L-lysyl-L-serinate] ({Benzoyl(4-tBu)}-FAL[X8]S-OMe)

EC50 (CBX7 [2]): ~20 µM
Structure (SMILES): COC(=O)[C@H](CO)NC(=O)[C@H](CCCCN(C)C1CCCC1)NC(=O)[C@H](CC(C)C)NC(=O)[C@H](C)NC(=O)[C@H](Cc1ccccc1)NC(=O)c1ccc(C(C)(C)C)cc1 [UNC6371, methyl N^2-(4-(tert-butyl)benzoyl)-L-phenylalanyl-L-alanyl-L-leucyl-N^6-cyclopentyl-N^6-methyl-L-lysyl-L-serinate] ({Benzoyl(4-tBu)}-FAL[X6]S-OMe)

EC50 (CBX7 [2]): 4.59 ± 0.292 µM
Structure (SMILES): COC(=O)[C@H](CO)NC(=O)[C@H](CCCCN(C)C1CCCCC1)NC(=O)[C@H](CC(C)C)NC(=O)[C@H](C)NC(=O)[C@H](Cc1ccccc1)NC(=O)c1ccc(C(C)(C)C)cc1 [UNC6372, methyl N^2-(4-(tert-butyl)benzoyl)-L-phenylalanyl-L-alanyl-L-leucyl-N^6-cyclohexyl-N^6-methyl-L-lysyl-L-serinate] ({Benzoyl(4-tBu)}-FAL[X7]S-OMe)

EC50 (CBX7 [2]): 33.1 ± 1.9 µM
Structure (SMILES): COC(=O)[C@H](CO)NC(=O)[C@H](CCCCN1CCCCC1)NC(=O)[C@H](CC(C)C)NC(=O)[C@H](C)NC(=O)[C@H](Cc1ccccc1)NC(=O)c1ccc(C(C)(C)C)cc1 [UNC6374, methyl ((S)-2-((S)-2-((S)-2-((S)-2-(4-(tert-butyl)benzamido)-3-phenylpropanamido)propanamido)-4-methylpentanamido)-6-(piperidin-1-yl)hexanoyl)-L-serinate] ({Benzoyl(4-tBu)}-FAL[X9]S-OMe)

EC50 (CBX7 [2]): 23.7 ± 1.74 µM
Structure (SMILES): COC(=O)[C@H](CO)NC(=O)[C@H](CCCCN(C)C(C)OC)NC(=O)[C@H](CC(C)C)NC(=O)[C@H](C)NC(=O)[C@H](Cc1ccccc1)NC(=O)c1ccc(C(C)(C)C)cc1 (stereo partly drawn) [UNC6481, methyl N^2-(4-(tert-butyl)benzoyl)-L-phenylalanyl-L-alanyl-L-leucyl-N^6-(1-methoxyethyl)-N^6-methyl-L-lysyl-L-serinate] ({Benzoyl(4-tBu)}-FAL[X4]S-OMe)

The remaining lines, values behind:

Structure (SMILES): Cc1ccccc1Cn1c(=N)n(CC(O)c2ccc(Cl)c(Cl)c2)c2ccccc21.Cl (stereo not shown) [MS351, reference compound]
change of fluorescence polarization on compound titration (CBX7 chromodomain [1]): did not observe increased fluorescence polarization
activity in the Polycomb in-vivo Assay (reactivation of GFP expression) (CBX7 [2]): inactive
change of fluorescence polarization on compound titration (CBX7 chromodomain [3]): did not observe increased fluorescence polarization
effect on FAM-dsDNA binding to CBX7 (CBX7 chromodomain [4]): did not observe enhancement

Structure (SMILES): COc1cccc(C(=O)N2CCN(C(=O)COc3cccc(C)c3)CC2)c1OC [MS452, reference compound]
change of fluorescence polarization on compound titration (CBX7 chromodomain [1]): slight destabilizing effect
activity in the Polycomb in-vivo Assay (reactivation of GFP expression) (CBX7 [2]): inactive
change of fluorescence polarization on compound titration (CBX7 chromodomain [3]): slight destabilizing effect
effect on FAM-dsDNA binding to CBX7 (CBX7 chromodomain [4]): no effect

Structure (SMILES): CCN(CC)CCCC[C@H](NC(=O)[C@H](CC(C)C)NC(=O)[C@H](C)NC(=O)[C@H](Cc1ccccc1)NC(=O)c1ccc(C(C)(C)C)cc1)C(=O)N[C@@H](CO)C(=O)NCCOCCOCCOCCOCCOCCOCCOCCOCCOCCOCCOCCNC(=O)CCCC[C@@H]1SC[C@@H]2NC(=O)N[C@@H]21 [UNC4195, 4-(tert-butyl)-N-((2S,5S,8S,11S,14S)-11-(4-(diethylamino)butyl)-14-(hydroxymethyl)-8-isobutyl-5-methyl-3,6,9,12,15,53-hexaoxo-57-((3aS,4S,6aR)-2-oxohexahydro-1H-thieno[3,4-d]imidazol-4-yl)-1-phenyl-19,22,25,28,31,34,37,40,43,46,49-undecaoxa-4,7,10,13,16,52-hexaazaheptapentacontan-2-yl)benzamide, reference compound] ({Benzoyl(4-tBu)}-FAL[Lys(Et2)]S-{NH(CH2CH2O)11C2H4NHBiotinyl})
pulldown of canonical PRC1 components (CBX4, CBX7, CBX8, RING1B, BMI1) (canonical PRC1 complex): we detected pulldown of CBX4, CBX7, CBX8, RING1B, and BMI1
selectivity profile on CADOR microarray [5]: binding interactions were only detected for all five Polycomb CBX chromodomains and a small subset of CDY chromodomains

Structure (SMILES): CCN(CC)CCCC[C@H](NC(=O)[C@H](CC(C)C)NC(=O)[C@H](C)N(C)C(=O)[C@H](Cc1ccccc1)NC(=O)c1ccc(C(C)(C)C)cc1)C(=O)N[C@@H](CO)C(=O)OC [UNC4219, methyl N^2-N-((4-(tert-butyl)benzoyl)-L-phenylalanyl)-N-methyl-L-alanyl-L-leucyl-N^6,N^6-diethyl-L-lysyl-L-serinate, reference compound] ({Benzoyl(4-tBu)}-F[NMeA]L[Lys(Et2)]S-OMe)
activity in the Polycomb in-vivo Assay (reactivation of GFP expression) (CBX7 [2]): inactive
effect on FAM-dsDNA binding to CBX7 (CBX7 chromodomain [4]): no effect
derepression of the GFP reporter gene / maintenance of Polycomb silencing (CBX7 [6]): unaffected
mESC viability upon compound treatment (mESCs): non-toxic

Structure (SMILES): CCN(CCCC[C@H](NC(=O)[C@H](CC(C)C)NC(=O)[C@H](C)NC(=O)[C@H](Cc1ccccc1)NC(=O)c1ccc(C(C)(C)C)cc1)C(=O)N[C@@H](CO)C(=O)OC)C(C)C [UNC4941, methyl N^2-(4-(tert-butyl)benzoyl)-L-phenylalanyl-L-alanyl-L-leucyl-N^6-ethyl-N^6-isopropyl-L-lysyl-L-serinate] ({Benzoyl(4-tBu)}-FAL[Lys(Et,iPr)]S-OMe)
EC50 (CBX7 [2]): 36.6 ± 1.14 µM

Structure (SMILES): CCCN(CCCC[C@H](NC(=O)[C@H](CC(C)C)NC(=O)[C@H](C)NC(=O)[C@H](Cc1ccccc1)NC(=O)c1ccc(C(C)(C)C)cc1)C(=O)N[C@@H](CO)C(=O)OC)C(C)C [UNC4971, methyl N^2-(4-(tert-butyl)benzoyl)-L-phenylalanyl-L-alanyl-L-leucyl-N^6-isopropyl-N^6-propyl-L-lysyl-L-serinate] ({Benzoyl(4-tBu)}-FAL[X1]S-OMe)
EC50 (CBX7 [2]): 26.5 ± 3.24 µM

Structure (SMILES): COC(=O)[C@H](CO)NC(=O)[C@H](CCCCN(C)Cc1ccccc1)NC(=O)[C@H](CC(C)C)NC(=O)[C@H](C)NC(=O)[C@H](Cc1ccccc1)NC(=O)c1ccc(C(C)(C)C)cc1 [UNC6375, methyl N^6-benzyl-N^2-(4-(tert-butyl)benzoyl)-L-phenylalanyl-L-alanyl-L-leucyl-N^6-methyl-L-lysyl-L-serinate] ({Benzoyl(4-tBu)}-FAL[X3]S-OMe)
EC50 (CBX7 [2]): 2.36 ± 0.115 µM

Structure (SMILES): COC(=O)[C@H](CO)NC(=O)[C@H](CCCCN(C)Cc1ccc(F)cc1)NC(=O)[C@H](CC(C)C)NC(=O)[C@H](C)NC(=O)[C@H](Cc1ccccc1)NC(=O)c1ccc(C(C)(C)C)cc1 [UNC6376, methyl N^2-(4-(tert-butyl)benzoyl)-L-phenylalanyl-L-alanyl-L-leucyl-N^6-(4-fluorobenzyl)-N^6-methyl-L-lysyl-L-serinate] ({Benzoyl(4-tBu)}-FAL[X5]S-OMe)
EC50 (CBX7 [2]): 2.22 ± 0.194 µM

Structure (SMILES): COC(=O)[C@H](CO)NC(=O)[C@H](CCCCN(C)Cc1ccc(OC)cc1)NC(=O)[C@H](CC(C)C)NC(=O)[C@H](C)NC(=O)[C@H](Cc1ccccc1)NC(=O)c1ccc(C(C)(C)C)cc1 [UNC6483, methyl N^2-(4-(tert-butyl)benzoyl)-L-phenylalanyl-L-alanyl-L-leucyl-N^6-(4-methoxybenzyl)-N^6-methyl-L-lysyl-L-serinate] ({Benzoyl(4-tBu)}-FAL[X2]S-OMe)
EC50 (CBX7 [2]): 2.06 ± 0.135 µM

— publication PMC6800648 (Cell chemical biology, 2019)
